Converted amounts (≈) assume the structure as drawn. The source made the active and inactive calls. The rule behind the calls is not given here.
Assays:
Trichophyton rubrum [1] = assay: Antifungal activity against Trichophyton rubrum CCC 110 by NCCLS broth microdilution method; type: functional; conditions: read-out: MIC100
Summary of the method: (§1)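 MIC by broth microdilution per NCCLS M27-A3/M38-A2 in RPMI-1640 buffered to pH 7.0 with MOPS. Twofold dilutions from 250–0.98 µg/mL, final DMSO ≤1%. Inoculum 1–5 × 10³ CFU/mL. Incubated in a moist dark chamber, 30 °C for Aspergillus and 28–30 °C for dermatophytes. Read visually when control growth allowed. Endpoint is the lowest concentration giving total inhibition of visible growth (MIC100).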

Candida tropicalis [2] = assay: Antifungal activity against Candida tropicalis after 48 hrs by NCCLS broth microdilution method; type: functional; conditions: read-out: MIC100
Summary of the method: (§2)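 Yeast MIC by NCCLS M27-A3 broth microdilution in RPMI-1640 buffered to pH 7.0 with MOPS. Twofold dilutions of 250–0.98 µg/mL, final DMSO ≤1%. Inoculum 1–5 × 10³ CFU/mL. Incubated at 30 °C in a moist dark chamber. Read visually at 48 h. MIC100 is the lowest concentration with no visible growth versus drug-free control.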

Cryptococcus neoformans [3] = assay: Antifungal activity against Cryptococcus neoformans ATCC 32264 after 48 hrs by NCCLS broth microdilution method; type: functional; conditions: ATCC 32264, 48 h, read-out: MIC100; summary of the method: as §2
[4] = system: Trichophyton mentagrophytes; assay: Antifungal activity against Trichophyton mentagrophytes ATCC 9972 by NCCLS broth microdilution method; type: functional; conditions: read-out: MIC100; summary of the method: as §1
Aspergillus fumigatus [5] = assay: Antifungal activity against Aspergillus fumigatus ATCC 26934 by NCCLS broth microdilution method; type: functional; conditions: read-out: MIC100; summary of the method: as §1
Nannizzia gypsea [6] = assay: Antifungal activity against Microsporum gypseum CCC 115 by NCCLS broth microdilution method; type: functional; conditions: read-out: MIC100; summary of the method: as §1
Aspergillus niger [7] = assay: Antifungal activity against Aspergillus niger ATCC 9029 by NCCLS broth microdilution method; type: functional; conditions: read-out: MIC100; summary of the method: as §1
Candida albicans [8] = assay: Antifungal activity against Candida albicans ATCC 10231 after 48 hrs by NCCLS broth microdilution method; type: functional; conditions: ATCC 10231, 48 h, read-out: MIC100; summary of the method: as §2
Aspergillus flavus [9] = assay: Antifungal activity against Aspergillus flavus ATCC 9170 by NCCLS broth microdilution method; type: functional; conditions: read-out: MIC100; summary of the method: as §1
[10] = system: Trichophyton mentagrophytes; assay: Antifungal activity against Trichophyton mentagrophytes ATCC 9972 at 0.98 to 250 ug/mL by NCCLS broth microdilution method; type: functional, organism-based; summary of the method: as §1
Aspergillus flavus [11] = assay: Antifungal activity against Aspergillus flavus ATCC 9170 at 0.98 to 250 ug/mL by NCCLS broth microdilution method; type: functional, organism-based; summary of the method: as §1
Aspergillus niger [12] = assay: Antifungal activity against Aspergillus niger ATCC 9029 at 0.98 to 250 ug/mL by NCCLS broth microdilution method; type: functional, organism-based; summary of the method: as §1
Aspergillus fumigatus [13] = assay: Antifungal activity against Aspergillus fumigatus ATCC 26934 at 0.98 to 250 ug/mL by NCCLS broth microdilution method; type: functional, organism-based; summary of the method: as §1
Cryptococcus neoformans [14] = assay: Antifungal activity against Cryptococcus neoformans ATCC 32264 at 0.98 to 250 ug/mL after 48 hrs by NCCLS broth microdilution method; type: functional, organism-based; summary of the method: as §2
Trichophyton rubrum [15] = assay: Antifungal activity against Trichophyton rubrum CCC 110 at 0.98 to 250 ug/mL by NCCLS broth microdilution method; type: functional, organism-based; summary of the method: as §1
Nannizzia gypsea [16] = assay: Antifungal activity against Microsporum gypseum CCC 115 at 0.98 to 250 ug/mL by NCCLS broth microdilution method; type: functional, organism-based; summary of the method: as §1
Candida albicans [17] = assay: Antifungal activity against Candida albicans ATCC 10231 at 0.98 to 250 ug/mL after 48 hrs by NCCLS broth microdilution method; type: functional, organism-based; summary of the method: as §2
Candida tropicalis [18] = assay: Antifungal activity against Candida tropicalis at 0.98 to 250 ug/mL after 48 hrs by NCCLS broth microdilution method; type: functional, organism-based; summary of the method: as §2
Candida albicans [19] = assay: Antifungal activity against Candida albicans ATCC 10231 after 24 hrs by microplate reader analysis; type: functional; conditions: ATCC 10231, 24 h
Summary of the method: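 96-well RPMI-1640 wells with compound at final 250–0.98 µg/mL (DMSO ≤1%). Inoculum 100 µL, 1–5 × 10³ CFU/mL, 200 µL final. Each well includes growth (DMSO, no compound) and sterility controls. % inhibition = 100 − (CTW−SCW)/(GCW−SCW) × 100, run in duplicate.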

Cryptococcus neoformans [20] = assay: Antifungal activity against Cryptococcus neoformans ATCC 32264 after 48 hrs by microplate reader analysis; type: functional; conditions: ATCC 32264, 48 h
Summary of the method: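 Microplate growth-inhibition assay in RPMI-1640, compound at final 250–0.98 µg/mL (DMSO ≤1%). Inoculum 1–5 × 10³ CFU/mL. Sterility and DMSO growth controls included. Percent inhibition is computed from blank-corrected OD relative to the growth control, tested in duplicate.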

Candida tropicalis [21] = assay: Antifungal activity against Candida tropicalis by microplate reader analysis; type: functional

Row | Compound | MIC (Trichophyton rubrum [1]) | MIC (Candida tropicalis [2]) | MIC (Cryptococcus neoformans [3]) | MIC [4] | MIC (Aspergillus fumigatus [5]) | MIC (Nannizzia gypsea [6]) | MIC (Aspergillus niger [7]) | MIC (Candida albicans [8]) | MIC (Aspergillus flavus [9]) | Activity [10] | Activity (Aspergillus flavus [11]) | Activity (Aspergillus niger [12]) | Activity (Aspergillus fumigatus [13]) | Activity (Cryptococcus neoformans [14]) | Activity (Trichophyton rubrum [15]) | Activity (Nannizzia gypsea [16]) | Activity (Candida albicans [17]) | Activity (Candida tropicalis [18]) | further results
1 | CC(=O)N1CCN(c2ccc(OCC3COC(Cn4ccnc4)(c4ccc(Cl)cc4Cl)O3)cc2)CC1 (centres undefined) [KETOCONAZOLE] | 0.03 µg/mL (≈ 0.0565 µM) | 0.49 µg/mL (≈ 0.922 µM) | 0.25 µg/mL (≈ 0.47 µM) | 0.03 µg/mL (≈ 0.0565 µM) | 0.49 µg/mL (≈ 0.922 µM) | 0.06 µg/mL (≈ 0.113 µM) | 0.25 µg/mL (≈ 0.47 µM) | 0.98 µg/mL (≈ 1.84 µM) | 0.12 µg/mL (≈ 0.226 µM) |  |  |  |  |  |  |  |  |  | 
2 | CN(C/C=C/C#CC(C)(C)C)Cc1cccc2ccccc12 [TERBINAFINE] | 0.01 µg/mL (≈ 0.0343 µM) | 1.95 µg/mL (≈ 6.69 µM) | 0.49 µg/mL (≈ 1.68 µM) | 0.03 µg/mL (≈ 0.103 µM) | 0.98 µg/mL (≈ 3.36 µM) | 0.04 µg/mL (≈ 0.137 µM) | 1.96 µg/mL (≈ 6.73 µM) | 0.98 µg/mL (≈ 3.36 µM) | 0.98 µg/mL (≈ 3.36 µM) |  |  |  |  |  |  |  |  |  | 
3 | CCOC(=O)CNc1nc(N)nc(OC)c1N=O |  |  |  |  |  |  |  |  |  | inactive | inactive | inactive | inactive | inactive | inactive | inactive | inactive | inactive | 
4 | C[C@@H]1[C@H](O)[C@@H](C)/C=C/C=C/C=C/C=C/C=C/C=C/C=C/[C@H](O[C@@H]2O[C@H](C)[C@@H](O)[C@H](N)[C@@H]2O)C[C@@H]2O[C@](O)(C[C@@H](O)C[C@@H](O)[C@H](O)CC[C@@H](O)C[C@@H](O)CC(=O)O[C@H]1C)C[C@H](O)[C@H]2C(=O)O [AMPHOTERICIN B] | 0.06 µg/mL (≈ 0.0649 µM) | 0.98 µg/mL (≈ 1.06 µM) | 0.25 µg/mL (≈ 0.271 µM) | 0.06 µg/mL (≈ 0.0649 µM) | 0.49 µg/mL (≈ 0.53 µM) | 0.12 µg/mL (≈ 0.13 µM) | 0.49 µg/mL (≈ 0.53 µM) | 0.98 µg/mL (≈ 1.06 µM) | 0.49 µg/mL (≈ 0.53 µM) |  |  |  |  |  |  |  |  |  | MIC50 (Candida albicans [19]): 0.49 µg/mL (≈ 0.53 µM); MIC50 (Cryptococcus neoformans [20]): 0.98 µg/mL (≈ 1.06 µM); MIC50 (Candida tropicalis [21]): 0.49 µg/mL (≈ 0.53 µM)
5 | COc1nc(N)c(N=O)c(=O)n1Cc1ccccc1 |  |  |  |  |  |  |  |  |  | inactive | inactive | inactive | inactive | inactive | inactive | inactive | inactive | inactive | 
6 | CCOC(=O)[C@H](C)Nc1nc(N)nc(OCC2CCCCC2)c1N=O |  |  |  |  |  |  |  |  |  | inactive | inactive | inactive | inactive | inactive | inactive | inactive | inactive | inactive | 
7 | CCOC(=O)[C@H](Cc1ccccc1)Nc1nc(N)nc(OCC2CCCCC2)c1N=O |  |  |  |  |  |  |  |  |  | inactive | inactive | inactive | inactive | inactive | inactive | inactive | inactive | inactive | 
8 | COc1nc(N)nc2c1NC(=O)CCN2 |  |  |  |  |  |  |  |  |  | inactive | inactive | inactive | inactive | inactive | inactive | inactive | inactive | inactive | 
9 | CCOC(=O)C(C)Nc1nc(N)nc(OC)c1N=O (centres undefined) |  |  |  |  |  |  |  |  |  | inactive | inactive | inactive | inactive | inactive | inactive | inactive | inactive | inactive | 

— ChEMBL document CHEMBL2146464, “Structure-activity relationship study of nitrosopyrimidines acting as antifungal agents” (Bioorg Med Chem, 2012)
